Data on 19 molecules can be found in ChEMBL document CHEMBL1148234, “Tricyclic pyridones as functionally selective human GABAA alpha 2/3 receptor-ion channel ligands” (Bioorg Med Chem Lett, 2004).

For data set [1], the target named is T1, GABA-A receptor; alpha-3/beta-3/gamma-2 (Homo sapiens, UniProt P18507+P28472+P34903).
T1 sequence (P18507 whole entry): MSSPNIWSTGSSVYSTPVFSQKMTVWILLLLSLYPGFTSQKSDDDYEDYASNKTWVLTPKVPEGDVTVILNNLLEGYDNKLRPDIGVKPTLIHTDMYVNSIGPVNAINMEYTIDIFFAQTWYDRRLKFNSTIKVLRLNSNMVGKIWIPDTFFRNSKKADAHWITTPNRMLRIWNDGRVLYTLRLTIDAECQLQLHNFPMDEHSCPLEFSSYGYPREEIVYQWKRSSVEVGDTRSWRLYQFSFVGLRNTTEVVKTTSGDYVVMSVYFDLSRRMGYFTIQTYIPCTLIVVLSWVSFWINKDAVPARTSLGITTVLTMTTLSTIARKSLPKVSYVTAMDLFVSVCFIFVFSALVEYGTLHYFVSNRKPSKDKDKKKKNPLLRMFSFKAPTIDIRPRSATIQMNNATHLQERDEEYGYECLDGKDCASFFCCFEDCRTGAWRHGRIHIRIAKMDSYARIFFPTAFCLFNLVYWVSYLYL
T1 sequence (P28472 whole entry): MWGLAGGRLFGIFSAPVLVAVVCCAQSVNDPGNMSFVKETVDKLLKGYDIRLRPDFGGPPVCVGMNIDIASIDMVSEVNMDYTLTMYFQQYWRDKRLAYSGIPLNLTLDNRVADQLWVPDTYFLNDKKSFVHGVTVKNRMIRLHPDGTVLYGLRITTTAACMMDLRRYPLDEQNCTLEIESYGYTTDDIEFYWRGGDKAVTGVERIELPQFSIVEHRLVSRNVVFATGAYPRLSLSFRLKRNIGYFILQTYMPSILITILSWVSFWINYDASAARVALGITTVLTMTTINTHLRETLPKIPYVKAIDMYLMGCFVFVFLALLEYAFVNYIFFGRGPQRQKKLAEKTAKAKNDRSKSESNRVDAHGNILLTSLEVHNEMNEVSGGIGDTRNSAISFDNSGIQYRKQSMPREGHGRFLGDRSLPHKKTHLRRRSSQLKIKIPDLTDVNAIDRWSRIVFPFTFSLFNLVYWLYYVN
T1 sequence (P34903 whole entry): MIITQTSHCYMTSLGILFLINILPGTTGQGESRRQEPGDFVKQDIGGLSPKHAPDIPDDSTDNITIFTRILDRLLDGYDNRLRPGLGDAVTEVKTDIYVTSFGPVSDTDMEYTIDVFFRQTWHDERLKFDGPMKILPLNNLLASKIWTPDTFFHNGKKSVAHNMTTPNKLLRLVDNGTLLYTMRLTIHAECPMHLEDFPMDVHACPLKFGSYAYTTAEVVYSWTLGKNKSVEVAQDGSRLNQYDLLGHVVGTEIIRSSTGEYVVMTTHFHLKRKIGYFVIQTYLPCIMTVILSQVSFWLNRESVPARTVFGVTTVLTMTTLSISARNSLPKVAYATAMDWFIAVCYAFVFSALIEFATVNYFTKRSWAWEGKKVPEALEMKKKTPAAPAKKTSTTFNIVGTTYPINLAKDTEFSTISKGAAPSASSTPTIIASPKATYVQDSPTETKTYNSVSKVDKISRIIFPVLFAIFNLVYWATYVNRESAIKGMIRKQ
Put plainly: Binding affinity at human recombinant gamma-aminobutyric-acid A receptor alpha-3-beta-3-gamma-2 expressed in L(tk) cells by [3H]Ro-151788 displacement. Format: cell-based. Summed up: (§1)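 Human recombinant GABAA receptors (α1 or α3 with β3γ2) stably expressed in L(tk⁻) cells; affinity measured as displacement of [³H]Ro15-1788. Values are mean±SD of 2–10 separate determinations.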

Data set [2] has as its target T2, GABA-A receptor; alpha-1/beta-3/gamma-2 (Homo sapiens, UniProt P14867+P18507+P28472).
T2 sequence (P14867 whole entry): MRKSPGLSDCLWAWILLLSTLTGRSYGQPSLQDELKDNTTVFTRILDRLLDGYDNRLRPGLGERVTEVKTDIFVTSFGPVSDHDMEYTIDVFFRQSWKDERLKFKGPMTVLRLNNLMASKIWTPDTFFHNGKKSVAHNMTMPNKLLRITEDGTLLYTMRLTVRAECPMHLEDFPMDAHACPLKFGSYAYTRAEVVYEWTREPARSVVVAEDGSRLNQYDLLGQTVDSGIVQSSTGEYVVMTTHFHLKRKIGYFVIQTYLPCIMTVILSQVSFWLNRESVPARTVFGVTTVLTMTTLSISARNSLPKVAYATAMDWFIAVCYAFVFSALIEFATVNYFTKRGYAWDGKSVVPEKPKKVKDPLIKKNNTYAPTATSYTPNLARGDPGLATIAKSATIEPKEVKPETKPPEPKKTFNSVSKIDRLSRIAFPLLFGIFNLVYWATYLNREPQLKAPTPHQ
T2 sequence (P18507 whole entry): T1 sequence (P18507 whole entry)
T2 sequence (P28472 whole entry): T1 sequence (P28472 whole entry)
The data set can be described thus: Binding affinity at human recombinant gamma-aminobutyric-acid A receptor alpha-1-beta-3-gamma-2 expressed in L(tk) cells by [3H]Ro-151788 displacement. It counts as cell-based. Put shortly:
as §1

For data set [3], the target named is T3, Gamma-aminobutyric acid receptor subunit alpha-1 (Homo sapiens) (UniProt P14867).
T3 sequence (whole entry): T2 sequence (P14867 whole entry)
The data set can be described thus: Efficacy at gamma-aminobutyric acid A receptor, alpha 1-ion channel relative to chlorodiazepoxide. Put shortly: (§2)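 Human recombinant GABAA receptors, α1 or α3 with β3γ2, stably expressed in L(tk⁻) cells. Chloride ion flux modulated by test compound at approximately 1000×Ki, in the presence of GABA at an EC20-equivalent concentration. Efficacy expressed relative to full agonist chlordiazepoxide (=1.0), from at least seven independent experiments; some compounds measured instead by whole-cell patch-clamp current at GABA EC20.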

Data set [4] deals with T4, Gamma-aminobutyric acid receptor subunit alpha-3 (Homo sapiens) (UniProt P34903).
T4 sequence (whole entry): T1 sequence (P34903 whole entry)
Put plainly: Efficacy at Gamma-aminobutyric acid A receptor, alpha 3-ion channel relative to chlorodiazepoxide. Summed up: as §2

In data set [5] the target is T2, GABA-A receptor; alpha-1/beta-3/gamma-2. The data set can be described thus: Displacement of [3H]Ro-151788 from human GABA-A receptor alpha-1-beta-3-gamma-2 subunits expressed in L(tk) cells. It counts as cell-based. Summed up: as §1
Data set [6] addresses T5, Gamma-aminobutyric acid receptor subunit alpha-2 (Homo sapiens, UniProt P47869).
T5 sequence (P47869 whole entry): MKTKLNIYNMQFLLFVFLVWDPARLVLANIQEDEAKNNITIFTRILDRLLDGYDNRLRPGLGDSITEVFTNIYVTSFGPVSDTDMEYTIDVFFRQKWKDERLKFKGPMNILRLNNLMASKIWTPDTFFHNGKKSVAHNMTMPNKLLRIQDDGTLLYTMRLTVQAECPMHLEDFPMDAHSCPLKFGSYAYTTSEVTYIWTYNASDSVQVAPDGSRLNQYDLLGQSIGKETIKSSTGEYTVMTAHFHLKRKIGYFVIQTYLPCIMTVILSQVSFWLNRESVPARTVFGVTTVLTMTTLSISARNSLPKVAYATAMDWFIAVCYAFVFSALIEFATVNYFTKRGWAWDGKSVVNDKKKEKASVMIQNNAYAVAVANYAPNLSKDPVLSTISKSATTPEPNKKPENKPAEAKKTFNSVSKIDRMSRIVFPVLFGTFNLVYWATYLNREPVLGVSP
Put plainly: Displacement of [3H]Ro-151788 from human GABA-A receptor alpha2 subunit expressed in L(tk) cells. It counts as cell-based.

Data set [7] concerns the target Gamma-aminobutyric acid receptor subunit alpha-4 (Homo sapiens, UniProt P48169). The data set can be described thus: Displacement of [3H]Ro-151788 from human GABA-A receptor alpha4 subunit expressed in L(tk) cells. It counts as cell-based.
For data set [8], the target named is Gamma-aminobutyric acid receptor subunit alpha-6 (Homo sapiens, UniProt Q16445). The data set can be described thus: Displacement of [3H]Ro-151788 from human GABA-A receptor alpha6 subunit expressed in L(tk) cells. It counts as cell-based.
Data set [9] in a line: Oral bioavailability in rat. It counts as ADME, organism-based. The conditions noted are these: in vivo.
Data set [10] addresses T6, Gamma-aminobutyric acid receptor subunit alpha-5 (Homo sapiens, UniProt P31644).
T6 sequence (P31644 whole entry): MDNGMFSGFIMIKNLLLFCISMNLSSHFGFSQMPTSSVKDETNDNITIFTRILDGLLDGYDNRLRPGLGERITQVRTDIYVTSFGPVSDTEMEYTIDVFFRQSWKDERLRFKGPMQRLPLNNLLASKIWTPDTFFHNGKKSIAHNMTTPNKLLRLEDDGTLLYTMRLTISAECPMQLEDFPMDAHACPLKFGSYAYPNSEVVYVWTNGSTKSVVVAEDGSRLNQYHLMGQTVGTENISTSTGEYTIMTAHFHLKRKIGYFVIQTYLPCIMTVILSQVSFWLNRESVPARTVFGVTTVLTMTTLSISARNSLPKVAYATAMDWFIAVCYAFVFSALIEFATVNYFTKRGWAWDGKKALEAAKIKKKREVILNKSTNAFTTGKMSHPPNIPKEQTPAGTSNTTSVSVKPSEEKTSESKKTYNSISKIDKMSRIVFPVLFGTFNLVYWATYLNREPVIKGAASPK
The data set can be described thus: Displacement of [3H]-Ro-15-1788 from human GABA-A receptor alpha5 subunit expressed in L(tk) cells. Format: cell-based.

Data set [11] can be described thus: Oral bioavailability in dog. Format: ADME, organism-based, Canis lupus familiaris. To be noted: in vivo.

Sequence of Gamma-aminobutyric acid receptor subunit alpha-4 (P48169 whole entry): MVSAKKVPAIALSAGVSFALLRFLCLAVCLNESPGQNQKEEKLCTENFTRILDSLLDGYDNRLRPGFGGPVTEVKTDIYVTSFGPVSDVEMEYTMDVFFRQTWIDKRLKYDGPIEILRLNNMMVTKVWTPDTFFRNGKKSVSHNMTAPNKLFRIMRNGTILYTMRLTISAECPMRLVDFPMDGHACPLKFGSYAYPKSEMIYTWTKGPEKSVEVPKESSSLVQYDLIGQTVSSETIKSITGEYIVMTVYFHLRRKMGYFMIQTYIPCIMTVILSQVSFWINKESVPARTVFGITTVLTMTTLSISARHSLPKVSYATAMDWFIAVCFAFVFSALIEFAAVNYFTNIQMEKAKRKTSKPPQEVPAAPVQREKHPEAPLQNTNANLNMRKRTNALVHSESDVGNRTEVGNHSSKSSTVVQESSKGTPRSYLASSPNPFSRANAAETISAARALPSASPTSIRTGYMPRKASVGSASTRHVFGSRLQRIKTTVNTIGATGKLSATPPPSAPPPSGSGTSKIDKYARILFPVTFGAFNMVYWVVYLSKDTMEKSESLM
Sequence of Gamma-aminobutyric acid receptor subunit alpha-6 (Q16445 whole entry): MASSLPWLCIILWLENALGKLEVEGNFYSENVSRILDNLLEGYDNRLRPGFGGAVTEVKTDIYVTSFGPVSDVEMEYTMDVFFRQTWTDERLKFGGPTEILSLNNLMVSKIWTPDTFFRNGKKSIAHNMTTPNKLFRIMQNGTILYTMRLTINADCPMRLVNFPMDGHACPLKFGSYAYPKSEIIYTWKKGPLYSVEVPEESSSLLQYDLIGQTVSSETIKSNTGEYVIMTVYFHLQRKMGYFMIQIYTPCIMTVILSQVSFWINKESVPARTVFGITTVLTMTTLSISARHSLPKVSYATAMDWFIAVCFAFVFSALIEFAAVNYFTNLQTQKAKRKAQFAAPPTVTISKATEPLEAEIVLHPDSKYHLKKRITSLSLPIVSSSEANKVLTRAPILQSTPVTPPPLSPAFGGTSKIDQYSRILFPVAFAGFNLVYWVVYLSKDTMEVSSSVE

As for `Cc1csc(-c2cc(-c3ccnnc3)c3n(c2=O)CCCc2ccncc2-3)n1`, the Ki worked out at 5 nM in data set [1] and 8.3 nM in data set [2]. The values for the Efficacy in [3] and in [4] were -0.41 and 0.2, respectively.
For `Cc1csc(-c2cc(-c3ccc(C(C)(C)C)cc3)c3n(c2=O)CCCc2ccncc2-3)n1`, the Ki in [1] and in data set [2] was greater than 33 nM in each case.
For `Cc1csc(-c2cc(-c3cccnn3)c3n(c2=O)CCCc2ccncc2-3)n1`, the inhibition constant Ki in [1] worked out at 17.3 nM; in [2], 26.1 nM. For the same molecule, the Efficacy in data set [3] was -0.33; in [4], -0.44.
On the same counts, the results for `Cc1csc(-c2cc(-c3ccccc3C)c3n(c2=O)CCCc2ccncc2-3)n1` are 1.2 nM, 1.5 nM, 0.08 and 0.36.
On the same counts, the results for `Cc1csc(-c2cc(-c3ccncn3)c3n(c2=O)CCCc2ccncc2-3)n1` are 8.5 nM, 12.2 nM, 0.03 and 0.32.
On the same counts, the results for `Cc1csc(-c2cc(-c3ccc[nH]3)c3n(c2=O)CCCc2ccncc2-3)n1` are 4.2 nM, 7.8 nM, -0.21 and 0.41.
In the case of `Cc1csc(-c2cc(-c3c(C)noc3C)c3n(c2=O)CCCc2ccncc2-3)n1`, the Ki in data set [1] was determined as 3.1 nM; in data set [2], 4.6 nM. In addition, the Efficacy in data set [3] is -0.11; in data set [4], 0.41.
As for `Cc1csc(-c2cc(-c3ccc4ccccc4c3)c3n(c2=O)CCCc2ccncc2-3)n1`, the Ki in data set [1] and in data set [2] was greater than 33 nM each time.
`Cc1csc(-c2cc(-c3ccoc3)c3n(c2=O)CCCc2ccncc2-3)n1`: the Ki was found to be 4.4 nM in [1] and 3.9 nM in [2]. For the same molecule, the Efficacy in [3] was 0.04; in [4], 0.05.
As to `Cc1csc(-c2cc(-c3nccn3C)c3n(c2=O)CCCc2ccncc2-3)n1`, the inhibition constant Ki in [5] turned out to be 14.3 nM; in data set [1], 16.8 nM. In addition, the Efficacy in data set [3] was -0.33; in data set [4], -0.01.
Take `Cc1csc(-c2cc(-c3ccccc3F)c3n(c2=O)CCCc2ccncc2-3)n1`: the values for the Ki in data set [1] and in data set [2] were 3 nM and 5 nM, respectively. Besides, the Efficacy in data set [3] worked out at 0.56; in data set [4], 0.48.
On to `Cc1csc(-c2cc(-c3ccccc3)c3n(c2=O)CCCc2ccncc2-3)n1`, for which the Ki in data set [6] was determined as 0.3 nM; in data set [1], 0.4 nM; in data set [2] it was 0.7 nM. The values for the Efficacy in data set [3] and in data set [4] were 0.1 and 0.32, respectively.
As for `Cc1csc(-c2cc(-c3cccn3C)c3n(c2=O)CCCc2ccncc2-3)n1`, the Ki in data set [1] is 3 nM; in data set [2], 4 nM. For the same molecule, the Efficacy in data set [3] came to 0; in data set [4], 0.46.
Take `Cc1csc(-c2cc(-c3ccc(Cl)cc3)c3n(c2=O)CCCc2ccncc2-3)n1`: the Ki in data set [5] amounted to 0.2 nM; in data set [1], 0.4 nM. Further, the figures for the Efficacy in [3] and in data set [4] were 0.17 and 0.26, respectively.
As to `Cc1csc(-c2cc(-c3ccn(C)n3)c3n(c2=O)CCCc2ccncc2-3)n1`, the Ki in data set [1] turned out to be 20 nM; in [2] it was 10 nM. Further, the figures for the Efficacy in data set [3] and in [4] were 0.29 and 0.47, respectively.
On the same counts, the results for `Cc1csc(-c2cc(-c3cccnc3)c3n(c2=O)CCCc2ccncc2-3)n1` are 2.4 nM, 5.3 nM, -0.16 and -0.02.
Turning to `Cc1csc(-c2cc(-c3ccc(C#N)cc3)c3n(c2=O)CCCc2ccncc2-3)n1`, the Ki in data set [1] was 3.1 nM; in data set [2], 5.4 nM. Moreover, the figures for the Efficacy in [3] and in data set [4] were -0.04 and 0.39, respectively.
On the same counts, the results for `Cc1csc(-c2cc(-c3cncnc3)c3n(c2=O)CCCc2ccncc2-3)n1` are 9 nM, 21.1 nM, -0.03 and 0.16.
For the molecule `Cc1csc(-c2cc(-c3ccncc3)c3n(c2=O)CCCc2ccncc2-3)n1`, the Ki in data set [7] is 27.9 nM; in data set [8], 65.9 nM; in [1], 0.5 nM; in [2], 1.3 nM; in data set [10], greater than 33.3 nM. Further, the bioavailability in data set [9] was 28%; in data set [11], 20%. Besides, the Efficacy in data set [3] stood at 0; in data set [4], 0.45.
